Compound activity as filed in PubChem.
SKKanGAS inh: SKKanGAS growth inhibition; S. pyogenes SKKanGAS, kanamycin growth, BacTiter-Glo, 6 h; inhibition, % at 7.5 µM; 1.3% of 300,000 active; AID 1662;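 active = mean replicate score, as percent of positive control median, at least 50; inconclusive = mean below 50 but one replicate at or above 50; inactive = mean and every replicate below 50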;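 also: strain carries kanamycin resistance gene driven by streptokinase promoter and grows in 40 µg/ml kanamycin; loss of luminescence reflects streptokinase promoter inhibition or plain growth inhibition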
Mdm2 MdmX PPI: inhibitors of human Mdm2/MdmX interaction; O15151+Q00987; SaOS-2 split-luciferase Mdm2/MdmX complementation, luminescence; inhibition, % at 8 µM; 3% of 330,000 active;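 active = inhibition of at least 50% at 8 µM in the primary screen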
Target sequence (O15151 whole entry, looked up): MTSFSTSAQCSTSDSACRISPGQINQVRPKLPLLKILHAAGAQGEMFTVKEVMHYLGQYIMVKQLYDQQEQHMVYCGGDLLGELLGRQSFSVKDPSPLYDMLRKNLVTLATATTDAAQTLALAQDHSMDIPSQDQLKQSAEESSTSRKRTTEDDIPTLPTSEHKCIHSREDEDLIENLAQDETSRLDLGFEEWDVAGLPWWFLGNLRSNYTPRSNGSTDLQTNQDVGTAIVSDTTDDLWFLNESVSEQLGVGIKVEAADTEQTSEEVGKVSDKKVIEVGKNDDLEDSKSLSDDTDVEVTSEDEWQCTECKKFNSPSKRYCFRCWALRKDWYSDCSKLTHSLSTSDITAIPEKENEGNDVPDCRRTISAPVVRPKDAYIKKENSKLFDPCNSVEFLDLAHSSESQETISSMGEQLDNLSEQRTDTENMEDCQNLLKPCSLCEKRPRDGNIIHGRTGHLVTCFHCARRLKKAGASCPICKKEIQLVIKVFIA
Target sequence (Q00987 whole entry, looked up): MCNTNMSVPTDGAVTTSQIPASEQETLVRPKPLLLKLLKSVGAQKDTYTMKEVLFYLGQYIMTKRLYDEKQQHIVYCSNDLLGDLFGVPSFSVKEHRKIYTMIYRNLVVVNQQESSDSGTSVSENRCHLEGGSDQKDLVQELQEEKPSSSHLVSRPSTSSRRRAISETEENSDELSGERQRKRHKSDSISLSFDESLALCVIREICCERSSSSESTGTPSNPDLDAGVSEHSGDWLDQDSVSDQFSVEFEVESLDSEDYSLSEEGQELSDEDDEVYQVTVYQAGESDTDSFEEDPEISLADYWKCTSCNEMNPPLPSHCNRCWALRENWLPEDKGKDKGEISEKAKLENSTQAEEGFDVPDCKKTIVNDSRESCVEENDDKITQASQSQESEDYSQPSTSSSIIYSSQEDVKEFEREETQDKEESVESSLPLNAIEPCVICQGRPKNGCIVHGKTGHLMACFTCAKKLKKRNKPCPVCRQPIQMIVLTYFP
CSC inhib: cancer stem cell inhibition | cancer stem cell-like cells viability, luminescence | inhibition, % at 7.5 µM | 1.1% of 300,000 active | AID 2717; in the data active = inhibition above about 75%; inconclusive = no clear call, values can overlap the other calls; tested in HMLE shEcad cells
T cruzi inh: T. cruzi replication inhibition; T. cruzi beta-gal in NIH3T3, luminescence, 90 h; 1.4% of 300,000 active; inhibition, % (concentration not given with the values);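 active = mean inhibition across valid replicates above about 55%, limit read from the data; inconclusive = mean below that limit but half or more replicates reach it; inactive = mean below it, under half of replicates reach it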;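 also: signal also drops with host cell toxicity which is not excluded here; higher percent means less beta-gal luminescence so fewer parasites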
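Assay system: NIH/3T3 host cells with β-galactosidase reporter T. cruzi; input: 5,000 host fibroblasts per well; compound: single 50 nL compound addition per well in DMSO; timing: ≥90 h infection period, 3 h prior cell attachment; measured by: GalScreen β-gal luminescence, detergent lysis, 60 min; evaluation: percent inhibition of parasite-derived β-gal signal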
Lmaj promast: reduces viability of Leishmania major promastigotes; resazurin fluorescence viability; inhibition, % at 10 µM; 9% of 200,000 active; in the data active = inhibition above about 50%;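 also: promastigotes grown with compound for 44 hours at 28 °C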
Beta cell apopt: blocks beta cell apoptosis | INS-1E cytokine-induced death, ATP luminescence, 48 h; percent of positive-control rescue, neutral wells zero | protection from apoptosis, % (test concentration not listed) | 0.8% of 300,000 active | AID 435005;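 active = Every replicate reaches about 75%, or at least half do and their mean reaches it too, limit read from the data; inconclusive = At least half of replicates reach the limit but their mean does not; inactive = Under half of replicates reach the limit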;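 also: higher means more ATP so stronger rescue from cytokine killing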
Mdm2 MdmX conf: confirmation of human Mdm2/MdmX interaction inhibitors; shares compounds with Mdm2 MdmX PPI; 55% of 10,000 active; inhibition, % at 8 µM; Mdm2-MdmX binding, luminescent assay; in the data active = inhibition above about 40%
Full FLuc ctr: inhibits full-length luciferase, flagging false Mdm2/MdmX hits | shares compounds with Mdm2 MdmX PPI | SaOS-2 full-length luciferase counterscreen, luminescence | inhibition, % at 8 µM | 77% of 6,200 active;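 active = mean inhibition at 8 µM reaching about 37%, which flags the compound as non-specific, limit read from the data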;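 also: p53-null SaOS-2 cells with luciferase driven by a doxycycline-inducible promoter; compound on cells about two nights before reading with doxycycline added after day one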
Hits are given with their value; n = inactive; u = inconclusive; x = not tested or not shown. An excerpt weighted towards active compounds, which were near 9.4% of everything screened.

SMILES | SKKanGAS inh | Mdm2 MdmX PPI | CSC inhib | T cruzi inh | Lmaj promast | Beta cell apopt | Mdm2 MdmX conf | others
Cc1cc(C)c(C(=O)Cn2nc(C)c([N+](=O)[O-])c2C)cc1C | n | n | n | n | n | n | x
COc1ccc(-c2nn(-c3ccccc3)cc2/C=N/Nc2ccc(S(N)(=O)=O)cc2[N+](=O)[O-])cc1OC | n | 64.7 | n | n | n | x | n
CCOc1cc(N2CCOCC2)c(OCC)cc1NC(=O)COc1cccc(CC)c1 | x | n | n | x | x | n | x
COc1ccc(NC(=O)Cn2nnc(C(=O)Nc3ccc(F)c(Cl)c3)c2N)cc1OC | n | 66 | n | n | x | x | n
Cc1nc(C)c(-c2csc(Nc3cccc(O)c3)n2)s1 | n | n | n | n | n | n | x
COc1cc(-c2nc(CN3CCN(C(=O)c4ccco4)CC3)c(C)o2)ccc1F | n | n | n | n | x | n | x
COc1ccc(/C=C/c2cc(-c3ccc(C)cc3)o[n+]2C)cc1 | n | 74 | 92 | 59 | 101 | 116 | 96 | Full FLuc ctr=51
Cc1ccc(NC(=O)NC2CC(=O)N(c3ccc4c(c3)OCCO4)C2)c(C)c1 (stereo not given) | n | n | n | n | x | x | x
CN(C)c1ccc(C(=O)c2ccc(N(C)C)c3ccccc23)cc1 | n | 56 | n | n | n | n | 50 | Full FLuc ctr=181
N/C(=N\NC(=O)c1sccc1OCc1ccc(Cl)cc1Cl)c1ccccn1 | u | 62 | n | n | 100 | 78 | 65 | Full FLuc ctr=n
COc1cc(-c2nnc(SCC(=O)N(Cc3ccccc3)C(C)(C)C)o2)cc(OC)c1OC | n | 51 | n | n | n | n | 42 | Full FLuc ctr=91
CCOc1cc(NC(=S)NCCOC)c(OCC)cc1NC(=O)c1ccco1 | x | n | n | n | n | n | x
CNc1nc(N)nc(OC(C(F)(F)F)C(F)(F)F)n1 | n | n | n | n | n | n | x
CN(C(=O)c1ccc2c(c1)OCO2)C1(C)CCS(=O)(=O)C1 (stereo not given) | n | n | n | n | x | n | x
CCn1c2ccccc2c2cc(NC(=O)CN3CCCC3)ccc21 | n | n | n | n | x | n | x
S=c1[nH]nc(COc2ccc(Cl)cc2Cl)n1-c1ccccc1 | n | n | n | n | x | x | x
CC(C)Cn1c(N)c(C(=O)CSc2cc(Cl)ccc2Cl)c(=O)n(C)c1=O | n | 69 | n | n | n | n | n
CC(=O)Nc1cccc(C(=O)/C=C/c2ccc(C)cc2)c1 | n | 57 | n | n | 100 | n | 52 | Full FLuc ctr=54
COCCNC(=O)C(c1ccc(Cl)cc1)N(CCOC)C(=O)CCC(=O)Nc1ccccn1 (stereo not given) | n | n | n | n | x | n | x
O=C1c2ccccc2NC(c2cccc(F)c2)N1Cc1ccccc1 (stereo not given) | n | n | n | n | x | n | x
Cc1cc(SCC(=O)Nc2ccc3[nH]c(=O)[nH]c3c2)nc2ccccc12 | x | 87 | n | x | x | n | n
COc1ccc(C(=O)N(C)CCCC2CCCC2)cc1OC1CCN(C(C)C)CC1 | n | 55.0 | n | n | x | n | n | Full FLuc ctr=72.3
CCOC(=O)C(C(C)=O)c1c(Br)c(O)c(O)c2c(C(=O)c3ccc(C)cc3)coc12 (stereo not given) | n | 64 | 103 | n | n | 95 | 60 | Full FLuc ctr=47
CCOc1ccc(NC(=O)CN(C)C(=O)c2c(-c3ccccc3)noc2C)cc1OCC | x | n | x | x | x | n | x
Cc1c(C(=O)OCc2ccccc2)[nH]c2c1C(=O)CC(c1ccco1)C2 (stereo not given) | n | 67 | n | n | n | n | 63 | Full FLuc ctr=81
SMILES | SKKanGAS inh | Mdm2 MdmX PPI | CSC inhib | T cruzi inh | Lmaj promast | Beta cell apopt | Mdm2 MdmX conf | others
O=C(CNC(=O)c1ccc(Br)o1)NC12CC3CC(CC(C3)C1)C2 | n | n | n | n | x | n | x
O=C(Cc1ccc(Cl)cc1)Nc1ccc(-c2nnc(-c3ccco3)o2)cc1 | n | 54 | n | n | n | n | n
Cc1cc(C)nc(SCc2ccc(C(=O)N/N=C/c3ccncc3)cc2)n1 | n | n | n | n | n | n | x
COc1ccc(C2CC(c3ccncc3)=NN2c2ccc(S(N)(=O)=O)cc2)cc1 (stereo not given) | x | n | x | x | x | x | x
Cc1ccc(-c2nn3c(C)nnc3c3ccccc23)cc1S(=O)(=O)NCCO | n | n | n | n | n | n | x
CS(=O)(=O)c1ccc2nc(NC(=O)Cc3ccccc3)sc2c1 | n | n | n | n | n | x | x
CN(N)C(=S)Nc1ccc(Cl)cc1 | n | n | n | n | n | n | x
Oc1ccccc1N=Cc1c(O)ccc2oc3c(c12)CCCC3 | 85 | 52 | n | n | x | n | 44 | Full FLuc ctr=72
CCc1nnc(NC(=O)CCS(=O)(=O)c2ccc(C)cc2)s1 | n | n | n | n | x | n | x
O=C(NCCC1CCCCN1S(=O)(=O)c1ccc(F)cc1)C(=O)NCCN1CCOCC1 (stereo not given) | n | n | n | n | x | x | x
CC1CN(C(=O)c2ccc(NS(=O)(=O)c3cccc(Cl)c3)cc2)CC(C)O1 (stereo not given) | n | n | x | n | x | x | x
COc1ccc([N+](=O)[O-])cc1NC(=O)CCS(=O)(=O)c1ccc(Br)cc1 | n | n | n | n | x | n | x
CNc1ncnc2c1ncn2[C@@H]1O[C@H](CO)[C@@H](O)[C@H]1O | x | n | n | x | x | n | x
COc1ccc(OC)c(N(/C(N)=N/c2nc(C)cc(C)n2)S(=O)(=O)c2ccc(NC(C)=O)cc2)c1 | n | 63 | n | n | x | n | n | Full FLuc ctr=90
O=[N+]([O-])c1c(Nc2ccccc2O)cc(Cl)c2nonc12 | n | 94.8 | n | 58.7 | x | n | 99.8 | Full FLuc ctr=53.9
COc1ccc(C2=NOC(C)(c3nnc(-c4ccc(F)cc4)o3)C2)cc1 (stereo not given) | n | n | n | n | x | x | x
CCCOc1ccc(Cl)cc1CNc1ccccc1 | n | n | n | n | n | n | x
CCCCCCc1cc2cc(C(=O)Nc3cccc(OC)c3)c(=O)oc2cc1O | n | 95 | x | n | n | 99 | n
CN(c1ccc(F)cc1)S(=O)(=O)c1ccc(Cl)c(C(=O)Nc2ccncc2)c1 | n | 52 | n | n | x | n | n
COc1ccc2c(c1)O[C@H](c1ccc3c(c1)OCO3)[C@@H](OC(=O)Nc1cc(OC)c(OC)c(OC)c1)C2=O | n | 61.3 | n | n | n | x | 62.3 | Full FLuc ctr=66.9
